Bioassay records from PubChem BioAssay.
Compounds with a hit are over-represented: about 1.3% of the library has one in this group of screens.
PKD1 kinase inh – blocks activity of human protein kinase D1 | PKD1 kinase fluorescence polarization assay | 200,000 tested, 0.056% active | inhibition, % (test concentration not listed); in the data active = inhibition above about 50%
Hck-Nef inh – human Hck-Nef kinase inhibition; P08631; Recombinant Hck-YEEI plus Nef, Z-Lyte FRET kinase assay; inhibition, % at 20 µM; 220,000 tested, 0.68% active; AID 463187;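 active = Hck-Nef kinase inhibition above about 50%, limit read from the data; inactive = inhibition below that limit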
Target sequence (P08631 whole entry, looked up): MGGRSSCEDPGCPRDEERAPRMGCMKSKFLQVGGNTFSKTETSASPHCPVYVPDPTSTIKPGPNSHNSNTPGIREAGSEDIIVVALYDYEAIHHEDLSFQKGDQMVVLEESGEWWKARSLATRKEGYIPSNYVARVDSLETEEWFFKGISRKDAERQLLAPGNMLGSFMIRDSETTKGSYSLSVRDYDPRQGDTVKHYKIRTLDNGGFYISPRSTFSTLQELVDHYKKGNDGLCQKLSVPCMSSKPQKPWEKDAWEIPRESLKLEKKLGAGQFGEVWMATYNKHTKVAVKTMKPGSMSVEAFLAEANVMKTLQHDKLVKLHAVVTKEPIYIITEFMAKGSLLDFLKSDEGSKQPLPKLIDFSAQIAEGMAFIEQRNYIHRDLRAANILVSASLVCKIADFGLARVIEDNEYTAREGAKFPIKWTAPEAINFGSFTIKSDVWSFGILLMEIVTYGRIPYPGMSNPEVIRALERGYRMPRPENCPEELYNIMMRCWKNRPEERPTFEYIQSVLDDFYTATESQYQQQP
Mdm2 ligase inh – inhibitors of human Mdm2 E3 ubiquitin ligase. signal enhancement, % at 5 µM. 210,000 tested, 0.11% active. cell-based MDM2 ubiquitination luciferase reporter, 2 h; 0 = plate control, 100 = twice control, blank-subtracted. AID 1230. Q00987;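 active = signal enhancement of 30% or more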;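 also: luminescence tracks abundance of the self-degrading MDM2-luciferase fusion protein; higher signal means inhibition of MDM2 E3 ligase activity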
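Assay system: stable mammalian line carrying autodegrading MDM2–luciferase fusion reporter; Input: 2000 cells in each well; Compound dosing: single-point 5 µM; Schedule: 2 h compound exposure at 37 °C; Signal: SteadyLite luciferase luminescence after 15 min room-temperature reagent incubation; Evaluation: % luminescence enhancement versus blank-corrected plate control mean; Benchmarks: plate controls and plate blanks.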
H9c2 TAG inh – inhibitors of triacylglycerol accumulation | H9c2 cells, Nile Red lipid (TAG) fluorescence; cells loaded with 200 µM oleic acid | inhibition, % at 12.5 µM | 230,000 tested, 0.66% active | AID 651582;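 active = pattern-corrected inhibition of lipid staining of at least 50% with the nuclear-stain viability signal not falling by more than 50%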
Rad51 HR inh – Rad51 (human) homologous recombination inhibition; Q06609; hRad51 DNA strand exchange, fluorescence dequenching; inhibition, % at 10 µM; 200,000 tested, 0.085% active;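 active = inhibition above 40% at the single screening dose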
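material = hRad51 filaments on single-stranded DNA | reagent = Donor/quencher-labelled 47-bp dsDNA substrate | compound = 10 µM final, single point | schedule = strand-exchange reaction 15 min at room temperature | measured by = fluorescein emission 520 nm, excitation 485 nm | read-out basis = % inhibition versus plate control and blank means | benchmarks = plate controls and plate blanks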
PERK inhibitor – inhibitors of human PERK kinase; AID 1416; CHO PERK-DD fusion, SEAP luminescence translation reporter; inhibition, % at 5.6 µM; 220,000 tested, 0.17% active; Q9NZJ5;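 active = inhibition above the mean inhibition of all tested compounds plus 3 SD, set separately per screening campaign, cut at about 2.9% in these data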;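 also: PERK kinase domain activated by AP20187 dimerizer at 100 nM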
Hck-Nef confirm – Hck-Nef kinase inhibition, confirmation; shares compounds with Hck-Nef inh; Recombinant Hck-YEEI:Nef, Z-Lyte FRET kinase assay; calls only at 10 µM; 1,300 tested, 28% active; AID 463188;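 active = average inhibition of at least 50%, with Z-scores no higher than 3 in both the phospho-tyrosine peptide and fluorescence counterscreens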
A number is an active result; – = inactive; · = not tested or not shown; + = active, no number.

SMILES	PKD1 kinase inh	Hck-Nef inh	Mdm2 ligase inh	H9c2 TAG inh	Rad51 HR inh	PERK inhibitor	Hck-Nef confirm
CN(C)c1ccc(CNC(=O)c2cc(S(=O)(=O)N3CCOCC3)cn2C)cc1	·	·	·	–	·	·	·
C=CCN(CC=C)CCOc1ccc(OC(C)C)cc1	–	–	–	–	–	–	·
COc1ccc(-c2nnc(SCC(=O)Nc3sc4c(c3C#N)CCCC4)n2-c2ccccc2)cc1	–	96.4	–	·	–	–	+
CCOC(=O)N1CCN(C(=O)CSCC(=O)N=c2sc3ccccc3n2C)CC1	–	–	–	–	104.8	–	·
CCOc1ccc(-n2cc(-c3ccc(OC)c(OC)c3)[nH]c2=S)cc1	–	–	–	–	–	–	·
C/C(=N\NC(=O)COc1ccccc1[N+](=O)[O-])c1cccc(NC(=O)c2ccncc2)c1	·	·	·	–	·	·	·
Cc1ccc(CSc2nnc(SCC(=O)N/N=C/c3c[nH]c4ccccc34)s2)cc1	–	–	–	–	–	–	·
O=c1oc2c3c4c(cc2c2c1CCC2)OCCN4CCC3	–	96.9	–	–	–	–	·
CCCn1c(=N)c(C(=O)NCC2CCCO2)cc2c(=O)n3cccc(C)c3nc21 (stereo unspecified)	–	191.8	–	–	–	–	·
COCCN1C=C(C(=O)OC)C(c2ccc(Cl)cc2)C(C(=O)OC)=C1	–	74.6	–	–	·	–	·
COc1ccc(C2C3=C(CC(C)(C)CC3=O)N(C)C3=C2C(=O)CC(C)(C)C3)cc1	–	50.6	–	–	–	–	–
CC(NC(=O)COC(=O)C1CCN(c2ccc(C(F)(F)F)cn2)CC1)c1ccc(Br)cc1 (stereo unspecified)	·	·	·	–	·	·	·
COc1ccc2cc(C(N)=O)c(=Nc3ccc(C)cc3)oc2c1	–	–	–	–	–	–	·
O=C(O)/C=C/C(=O)OC1CC2CCC1C2 (stereo unspecified)	·	–	–	–	–	–	·
CCOCCCn1c(=NC(C)=O)c(C#N)cc2c(=O)n3ccccc3nc21	·	95.9	–	–	–	–	·
Cc1cccc(N=C2NC(=O)/C(=C/C=C/c3ccco3)S2)c1C	–	73.5	–	–	–	–	–
O=c1c2ccccc2sn1-c1cc(S(=O)(=O)N2CCOCC2)ccc1N1CCOCC1	–	92.7	–	·	–	–	+
NC(=S)N/N=C/c1coc2cc(Br)ccc2c1=O	·	–	–	–	–	–	·
CCOCCCn1c(=NC(C)=O)c(C(=O)OCC)cc2c(=O)n3ccccc3nc21	–	118.7	–	–	–	–	·
CNC(=S)Nc1cccc(C(C)=O)c1	–	72.6	–	–	–	–	·
O=C(Nc1nc2ccc(S(=O)(=O)N3CCCCC3)cc2s1)c1ccncc1	–	–	–	–	–	–	·
Cc1ccc(NC(=O)c2nc[nH]c2C(=O)NCCCNC(=O)c2[nH]cnc2C(=O)Nc2ccc(C)cc2)cc1	·	·	·	–	·	·	·
CCOC(=O)c1cc2c(=O)n3ccccc3nc2n(CCOC)c1=NC(=O)C(C)(C)C	–	101.0	–	–	–	–	·
CN(Cc1nc(-c2ccccc2)no1)C1CCOCC1	·	–	–	–	·	–	·
CCC(C)N1CC(O)=C(c2nc3ccccc3[nH]2)C1=N (stereo unspecified)	–	58.0	–	·	–	–	+
SMILES	PKD1 kinase inh	Hck-Nef inh	Mdm2 ligase inh	H9c2 TAG inh	Rad51 HR inh	PERK inhibitor	Hck-Nef confirm
O=C(NCCS(=O)(=O)N1CCCCCC1)c1ccc(F)cc1	·	·	·	–	·	·	·
Clc1cccc(Cl)c1CSc1nnc(CN2CCOCC2)n1-c1ccccc1	–	–	–	–	–	–	·
COc1ccc(C(C)=O)cc1COC(=O)C1CCN(C(=O)c2ccc(Cl)cc2)CC1	·	·	·	–	·	·	·
C=CCNC(=O)c1c(N)n(-c2cccc(S(N)(=O)=O)c2)c2nc3ccccc3nc12	–	58.3	–	–	–	–	–
CC1=NOC(=O)/C1=C\c1ccc(-c2ccccc2Br)o1	–	52	–	–	–	–	–
N#Cc1cc2c(=O)n3ccccc3nc2n(Cc2cccnc2)c1=O	·	·	·	–	·	·	·
O=C(Nc1cnn(C23CC4CC(CC(C4)C2)C3)c1)c1cnn2c(C(F)(F)F)cc(-c3ccco3)nc12	–	81	–	·	–	–	+
O=S(=O)(Nc1c(S(=O)(=O)c2ccccc2)c2nc3ccccc3nc2n1C1CCCCC1)c1ccccc1	–	53.3	–	·	–	–	·
c1ccc(CNc2ncnc3nc[nH]c23)cc1	–	–	–	–	–	–	·
Cc1cc2nc(-c3ccc(SCC(=O)Nc4ccc(S(=O)(=O)NC5CC5)cc4)nc3)[nH]c2cc1C	–	86.5	–	·	–	–	+
Cc1nc2ccc3nc(NC(=O)c4ccc5c(c4)OCCO5)sc3c2s1	–	87	–	·	–	–	+
COC(=O)c1sc(N)c(C(=O)OC)c1COC(=O)[C@@H](NS(=O)(=O)c1cccc(Cl)c1)C(C)C	–	79	–	·	–	–	+
CCCS/C(N)=N/N=C/c1cc(C)ccc1O	–	55.2	·	–	–	–	+
N=C1C(c2nc3ccccc3c(=O)[nH]2)=C(O)CN1c1ccccc1	–	–	–	·	–	–	·
COCCNC(=O)c1c(N)n(-c2cccc(C)c2)c2nc3ccccc3nc12	–	60.0	–	–	–	–	·
CCOC(=O)c1c(/N=C/N(C)C)sc(/C=N/Nc2ccccc2)c1-c1ccccc1	–	–	–	·	–	–	·
COc1ccccc1C(=O)NNC(=O)C(=O)NCc1ccccc1	–	–	–	–	·	–	·
CCCCCN(C(=O)CCC(=O)OCc1cccc(Br)c1)c1c(N)n(CCCC)c(=O)[nH]c1=O	·	·	·	–	·	·	·
CCN(CC)c1ccc(/C=C2\C(=O)c3ccc(C(=O)O)cc3C2=O)cc1	–	64	79	–	–	–	–
Clc1cnc(N/N=C/c2cccs2)c(Cl)c1	–	–	–	–	–	–	·
Cc1cc(C)c2cc(CN(CCO)Cc3nnnn3Cc3ccccc3)c(=O)[nH]c2c1	–	85.1	–	–	–	–	–
COc1cc(NC(=O)c2cccs2)c(OC)cc1NC(=O)CCC(=O)Nc1ccc2ncccc2c1	–	65.3	–	·	–	–	–
COC(=O)CCC(=O)Nc1ccc(Br)cc1	–	–	–	–	–	–	·
COc1ccc(NC(=O)C2(C)Cc3c(-c4ccc(N(C)C)cc4)ccnc3O2)cn1 (stereo unspecified)	·	·	·	–	·	·	·
O=C(Cn1c2ccccc2c(=O)c2ccccc21)N/N=C/c1cc([N+](=O)[O-])ccc1N1CCCCCC1	–	81.4	–	–	–	–	+
